# Results published in ChEMBL document CHEMBL1144568, “Synthesis of novel potent hepatitis C virus NS3 protease inhibitors: discovery of 4-hydroxy-cyclopent-2-ene-1,2-dicarboxylic acid as a N-acyl-L-hydroxyproline bioisostere” (Bioorg Med Chem, 2007).
# Test: Inhibition of full length HCV NS3/4A protease
# Parameters: species or system Hepacivirus hominis
# Summary of the method: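 30 min room-temperature preincubation with inhibitor, then FRET substrate RET S1 at 2 µM final. Activity followed continuously 20 min (ex 355/em 500 nm); IC50 by non-linear fit, Ki derived from IC50.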
row,Ki [µM],SMILES
1,> 2,CCC[C@H](NC(=O)[C@H]1C[C@H](Oc2cc(-c3ccccc3)nc3cc(OC)ccc23)C=C1C(=O)N[C@H](C(=O)N[C@H](C(=O)OC)C1CCCCC1)C(C)(C)C)C(=O)O
2,0.0013,C=C[C@@H]1C[C@]1(NC(=O)[C@@H]1C[C@@H](Oc2cc(-c3ccccc3)nc3cc(OC)ccc23)C=C1C(=O)N[C@H](C(=O)N[C@H](C(=O)NC)C1CCCCC1)C(C)(C)C)C(=O)O
3,> 2,C=C[C@@H]1C[C@]1(NC(=O)C1CC(Oc2cc(-c3ccccc3)nc3cc(OC)ccc23)C=C1C(=O)N[C@H](C(=O)N[C@H](C(=O)OC)C1CCCCC1)C(C)(C)C)C(=O)OC(C)(C)C (some centres undefined)
4,> 2,CC[C@H](NC(=O)[C@@H]1C[C@@H](Oc2cc(-c3ccccc3)nc3cc(OC)ccc23)C=C1C(=O)N[C@@H](C(=O)N[C@@H](C(=O)OC)C1CCCCC1)C(C)C)C(=O)O
5,0.03,CCC[C@H](NC(=O)[C@@H]1C[C@@H](Oc2cc(-c3ccccc3)nc3cc(OC)ccc23)C=C1C(=O)N[C@H](C(=O)N[C@H](C(=O)OC)C1CCCCC1)C(C)(C)C)C(=O)O
6,> 5,C=C[C@@H]1C[C@]1(NC(=O)C1CC(Oc2cc(-c3ccccc3)nc3cc(OC)ccc23)C=C1C(=O)N[C@H](C(=O)N(C)[C@H](C(=O)NC)C1CCCCC1)C(C)(C)C)C(=O)O (some centres undefined)
7,0.016,C=C[C@@H]1C[C@]1(NC(=O)[C@@H]1C[C@@H](Oc2cc(-c3ccccc3)nc3cc(OC)ccc23)C[C@H]1C(=O)N[C@H](C(=O)N[C@H](C(=O)NC)C1CCCCC1)C(C)(C)C)C(=O)O
8,0.108,C=C[C@@H]1C[C@]1(NC(=O)[C@H]1C[C@H](Oc2cc(-c3ccccc3)nc3cc(OC)ccc23)C=C1C(=O)N[C@H](C(=O)N[C@H](C(=O)OC)C1CCCCC1)C(C)(C)C)C(=O)O
9,0.0011,C=C[C@@H]1C[C@]1(NC(=O)[C@@H]1C[C@@H](Oc2cc(-c3ccccc3)nc3cc(OC)ccc23)C=C1C(=O)N[C@H](C(=O)N[C@H](C(=O)OC)C1CCCCC1)C(C)(C)C)C(=O)O
10,0.523,CC[C@H](NC(=O)C1CC(Oc2cc(-c3ccccc3)nc3cc(OC)ccc23)C=C1C(=O)N[C@H](C(=O)N[C@H](C(=O)OC)C1CCCCC1)C(C)C)C(=O)O (some centres undefined)
11,0.503,CC[C@H](NC(=O)C1CC(Oc2cc(-c3ccccc3)nc3cc(OC)ccc23)C=C1C(=O)N[C@H](C(=O)N[C@H](C(=O)OC)C1CCCCC1)C(C)(C)C)C(=O)O (some centres undefined)
12,2.56,CCC[C@H](NC(=O)[C@H]1C[C@H](Oc2cc(-c3ccccc3)nc3cc(OC)ccc23)C=C1C(=O)N[C@H](C(=O)N[C@H](C(=O)OC)C1CCCCC1)C(C)C)C(=O)O
13,0.28,CC[C@H](NC(=O)C1CC(Oc2cc(-c3ccccc3)nc3cc(OC)ccc23)C=C1C(=O)N[C@H](C(=O)N[C@H](C(=O)NC)C1CCCCC1)C(C)(C)C)C(=O)O (some centres undefined)
14,> 2,C=C[C@@H]1C[C@]1(NC(=O)C1CC(Oc2cc(-c3ccccc3)nc3cc(OC)ccc23)C=C1C(=O)N[C@H](C(=O)N[C@H](C(=O)NC)C1CCCCC1)C(C)(C)C)C(=O)OC(C)(C)C (some centres undefined)
15,0.023,C=C[C@@H]1C[C@]1(NC(=O)[C@H]1C[C@H](Oc2cc(-c3ccccc3)nc3cc(OC)ccc23)C=C1C(=O)N[C@H](C(=O)N[C@H](C(=O)NC)C1CCCCC1)C(C)(C)C)C(=O)O
16,0.102,CCC[C@H](NC(=O)[C@@H]1C[C@@H](Oc2cc(-c3ccccc3)nc3cc(OC)ccc23)C=C1C(=O)N[C@H](C(=O)N[C@H](C(=O)OC)C1CCCCC1)C(C)C)C(=O)O
17,0.067,CCC[C@H](NC(=O)C1CC(Oc2cc(-c3ccccc3)nc3cc(OC)ccc23)C=C1C(=O)N[C@H](C(=O)N[C@H](C(=O)NC)C1CCCCC1)C(C)(C)C)C(=O)O (some centres undefined)
18,0.024,C=C[C@@H]1C[C@]1(NC(=O)C1CC(Oc2cc(-c3ccccc3)nc3cc(OC)ccc23)C=C1C(=O)N[C@H](C(=O)N[C@H](C(=O)OC)C1CCCCC1)C(C)C)C(=O)O (some centres undefined)
19,> 2,CC[C@H](NC(=O)C1CC(Oc2cc(-c3ccccc3)nc3cc(OC)ccc23)C=C1C(=O)N[C@H](C(=O)OC)C(C)C)C(=O)O (some centres undefined)
